Data on four compounds can be found in ChEMBL document CHEMBL4732057, “Design, synthesis and biological evaluation of second-generation benzoylpiperidine derivatives as reversible monoacylglycerol lipase (MAGL) inhibitors” (Eur J Med Chem, 2021).

Calls of active or inactive are those of the source. The calls are words filed in the database; no cut-off is given here.

The experiment has as its target T1, Monoacylglycerol lipase ABHD6 (Mus musculus) (UniProt Q8R2Y0).
T1 sequence (whole entry): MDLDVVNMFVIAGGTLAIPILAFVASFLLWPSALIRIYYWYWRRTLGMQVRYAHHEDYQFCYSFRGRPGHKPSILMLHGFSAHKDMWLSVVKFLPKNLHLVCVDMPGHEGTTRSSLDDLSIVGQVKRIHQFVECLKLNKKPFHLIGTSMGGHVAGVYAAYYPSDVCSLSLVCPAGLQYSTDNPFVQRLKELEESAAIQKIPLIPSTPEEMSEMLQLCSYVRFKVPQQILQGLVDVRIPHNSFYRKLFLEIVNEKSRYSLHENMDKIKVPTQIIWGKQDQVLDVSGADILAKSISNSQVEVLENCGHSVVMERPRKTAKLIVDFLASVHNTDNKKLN
As to the kind of experiment: Inhibition of ABHD6 in mouse brain membrane up to 30 uM preincubated for 25 mins followed by TAMRA-FP labeling addition and measured after 5 mins by competitive ABPP based analysis. It counts as cell membranes. The note with it: dose microM <=30, time 30.0 min. In a few lines: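 Mouse brain membranes, 4 mg/mL in PBS, preincubated 25 min at 25 °C with compound at 10 µM or a range of concentrations. Labelled 5 min with TAMRA-FP at 125 nM final. Proteins resolved on 11% SDS-PAGE and scanned for fluorescence.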
Regarding `O=C(c1ccc(Cc2ccccc2)cc1)C1CCN(C(=O)c2cc(O)c(F)cc2F)CC1`, the inhibition entry was “inactive”.
The same measure for `O=C(c1ccc(Cc2ccccc2)cc1)C1CCN(C(=O)c2cc(O)ccc2F)CC1`: “inactive”.
The entry for `O=C(c1ccc(Sc2ccccc2)cc1)C1CCN(C(=O)c2cc(O)c(F)cc2F)CC1` is “inactive”; for `O=C(c1ccc(Sc2ccccc2)cc1)C1CCN(C(=O)c2cc(O)ccc2F)CC1` it is “inactive”.
